# Tests used:
# Format in all cases: functional
# Homo sapiens [1] = species: Homo sapiens; assay: Number of taste judgments per compound
# Homo sapiens [2] = species: Homo sapiens; assay: Percentage of judgments reporting an aftertaste at a concentration of 2400 ppm and character thereof
# Summary of the method: (§1)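 Trained judges tasted aqueous solutions of the compounds, which had to be ≥95 weight percent pure and to have passed mutagenicity and single oral dose toxicity screening. The value is the percentage of panel judgments reporting an aftertaste. Where given, its character is recorded as sweet, bitter or bitter-sweet.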
# Homo sapiens [3] = species: Homo sapiens; assay: Experimentally determined perceived intensity of compound at a concentration of 2400 ppm (mean value)
# Summary of the method: (§2)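 Trained human sensory panel of judges tasted aqueous solutions of the compound. Samples had to be ≥95 weight % pure (HPLC, proton titration, Karl Fischer), non-mutagenic in five Salmonella typhimurium strains with and without microsomal activation, and non-toxic in a single-oral-dose mouse test. Perceived intensity (Ip) was read from time–intensity curves at 4- or 6-s intervals and averaged. Outliers at the 95% level were rejected by t-value. Values reported as mean (2Sm).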
# Homo sapiens [4] = species: Homo sapiens; assay: Experimentally determined perceived intensity of compound at a concentration of 4100 ppm (mean value); summary of the method: as §2
# Homo sapiens [5] = species: Homo sapiens; assay: Percentage of judgments reporting an aftertaste at a concentration of 1000 ppm and character thereof; summary of the method: as §1
# Homo sapiens [6] = species: Homo sapiens; assay: Other taste character at a concentration of 1000 ppm (mean value)
# Summary of the method: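 Trained human panel tasted aqueous solutions of each compound. Aftertaste is scored as the percentage of judgments reporting one, with its character coded sweet (s), bitter (b) or bitter-sweet (bs).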
# Homo sapiens [7] = species: Homo sapiens; assay: Intensity calculated on a weight basis relative to an 85500 ppm sucrose solution at a concentration of 1000 ppm (mean value)
# Summary of the method: (§3)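 Trained human panel tasted aqueous solutions of purity-checked (≥95 weight percent) compounds cleared for mutagenicity and mouse oral toxicity. Weight-basis intensity I_w = perceived intensity × (85500 ppm sucrose / compound concentration in ppm). The mean is reported with 2S_m limits; data deviating excessively at 95% confidence were rejected by the t-value method.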
# Homo sapiens [8] = species: Homo sapiens; assay: Sweet / Bitter character at a concentration of 1000 ppm (mean value); 75/25
# Homo sapiens [9] = species: Homo sapiens; assay: Salty character at a concentration of 1000 ppm (mean value)
# Homo sapiens [10] = species: Homo sapiens; assay: Experimentally determined perceived intensity of compound at a concentration of 1000 ppm (mean value); summary of the method: as §2
# Homo sapiens [11] = species: Homo sapiens; assay: Intensity calculated on a molar basis relative to a 0.25 M sucrose solution at a concentration of 1000 ppm (mean value)
# Summary of the method: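 Panel-derived mean perceived intensity (Ip) converted to a molar basis by Im = Ip × (0.25 M / Y), where Y is the compound's molar concentration. Reference is a 0.25 M sucrose solution. Reported with limits of 2Sm.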
# Homo sapiens [12] = species: Homo sapiens; assay: Sour character at a concentration of 1000 ppm (mean value)
# Homo sapiens [13] = species: Homo sapiens; assay: Bitter character at a concentration of 1000 ppm (mean value)
# Summary of the method: (§4)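 Trained human panel tasted aqueous solutions. Each judge reported whether there was an aftertaste and its character (sweet, bitter or bitter-sweet). The value is the percentage of judgments reporting a bitter aftertaste.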
# Homo sapiens [14] = species: Homo sapiens; assay: Sweet character at a concentration of 1000 ppm (mean value)
# Homo sapiens [15] = species: Homo sapiens; assay: Sweet / Bitter character at a concentration of 497 ppm (mean value); 0/100
# Homo sapiens [16] = species: Homo sapiens; assay: Bitter character at a concentration of 497 ppm (mean value); summary of the method: as §4
# Homo sapiens [17] = species: Homo sapiens; assay: Intensity calculated on a molar basis relative to a 0.25 M sucrose solution at a concentration of 497 ppm (mean value)
# Summary of the method: (§5)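 Trained human judges tasted aqueous solutions of the test compound; compounds were first required to be ≥95 weight percent pure and free of mutagenicity (five Salmonella typhimurium strains, ± microsomal activation) and of single oral dose mouse toxicity. Molar intensity I_m = perceived intensity × (0.25 M sucrose / compound molar concentration). The mean is reported with 2S_m limits; outliers were rejected at 95% confidence by t-value.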
# Homo sapiens [18] = species: Homo sapiens; assay: Experimentally determined perceived intensity of compound at a concentration of 497 ppm (mean value); summary of the method: as §2
# Homo sapiens [19] = species: Homo sapiens; assay: Percentage of judgments reporting an aftertaste at a concentration of 497 ppm and character thereof
# Homo sapiens [20] = species: Homo sapiens; assay: Sour character at a concentration of 497 ppm (mean value)
# Homo sapiens [21] = species: Homo sapiens; assay: Sweet character at a concentration of 497 ppm (mean value)
# Homo sapiens [22] = species: Homo sapiens; assay: Intensity calculated on a weight basis relative to an 85500 ppm sucrose solution at a concentration of 497 ppm (mean value); summary of the method: as §3
# Homo sapiens [23] = species: Homo sapiens; assay: Other taste character at a concentration of 497 ppm (mean value)
# Summary of the method: (§6)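 Trained human sensory panel (Swartz method) tasted dilute aqueous solutions of the compounds, which had to be ≥95 weight percent pure and free of mutagenicity and toxicity. Taste character is reported as the mean value with 2S_m limits. Data deviating excessively at the 95% confidence level were rejected by the t-value method.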
# Homo sapiens [24] = species: Homo sapiens; assay: Salty character at a concentration of 497 ppm (mean value)
# Homo sapiens [25] = species: Homo sapiens; assay: Sweet / Bitter character at a concentration of 251 ppm (mean value)
# Homo sapiens [26] = species: Homo sapiens; assay: Experimentally determined perceived intensity of compound at a concentration of 251 ppm (mean value); summary of the method: as §2
# Homo sapiens [27] = species: Homo sapiens; assay: Percentage of judgments reporting an aftertaste at a concentration of 251 ppm and character thereof; Bitter; summary of the method: as §1
# Homo sapiens [28] = species: Homo sapiens; assay: Intensity calculated on a weight basis relative to an 85500 ppm sucrose solution at a concentration of 251 ppm (mean value); summary of the method: as §3
# Homo sapiens [29] = species: Homo sapiens; assay: Sweet character at a concentration of 251 ppm (mean value); summary of the method: as §6
# Homo sapiens [30] = species: Homo sapiens; assay: Intensity calculated on a molar basis relative to a 0.25 M sucrose solution at a concentration of 251 ppm (mean value); summary of the method: as §5
# Homo sapiens [31] = species: Homo sapiens; assay: Other taste character at a concentration of 251 ppm (mean value); summary of the method: as §6
# Homo sapiens [32] = species: Homo sapiens; assay: Salty character at a concentration of 251 ppm (mean value); summary of the method: as §6
# Homo sapiens [33] = species: Homo sapiens; assay: Bitter character at a concentration of 251 ppm (mean value); summary of the method: as §4
# Homo sapiens [34] = species: Homo sapiens; assay: Sour character at a concentration of 251 ppm (mean value); summary of the method: as §6
# Homo sapiens [35] = species: Homo sapiens; assay: Intensity calculated on a molar basis relative to a 0.25 M sucrose solution at a concentration of 250 ppm (mean value); summary of the method: as §5
# Homo sapiens [36] = species: Homo sapiens; assay: Other taste character at a concentration of 250 ppm (mean value); summary of the method: as §6
# Homo sapiens [37] = species: Homo sapiens; assay: Sweet / Bitter character at a concentration of 250 ppm (mean value); 0/100
# Homo sapiens [38] = species: Homo sapiens; assay: Intensity calculated on a weight basis relative to an 85500 ppm sucrose solution at a concentration of 250 ppm (mean value); summary of the method: as §3
# Homo sapiens [39] = species: Homo sapiens; assay: Experimentally determined perceived intensity of compound at a concentration of 250 ppm (mean value); summary of the method: as §2
# Homo sapiens [40] = species: Homo sapiens; assay: Percentage of judgments reporting an aftertaste at a concentration of 250 ppm and character thereof; summary of the method: as §1
# Homo sapiens [41] = species: Homo sapiens; assay: Sour character at a concentration of 250 ppm (mean value); summary of the method: as §6
# Homo sapiens [42] = species: Homo sapiens; assay: Salty character at a concentration of 250 ppm (mean value); summary of the method: as §6
# Homo sapiens [43] = species: Homo sapiens; assay: Sweet character at a concentration of 250 ppm (mean value); summary of the method: as §6
# Homo sapiens [44] = species: Homo sapiens; assay: Bitter character at a concentration of 250 ppm (mean value); summary of the method: as §4
compound,measurement,setting,value
COc1ccc(CCC(=O)c2c(O)cc(OC(CCC(=O)[O-])C(=O)[O-])cc2O)cc1O.[Na+].[Na+] (centres undefined),Judgments,Homo sapiens [1],1
same,Judgments,Homo sapiens [2],0
same,IP,Homo sapiens [3],0
COc1ccc(-c2cc(=O)c3c(O)cc(OCCCS(=O)(=O)[O-])cc3o2)cc1O.[K+],Judgments,Homo sapiens [1],1
same,IP,Homo sapiens [4],0
COc1ccc(CCC(=O)c2c(O)cc(OCCN)cc2O)cc1O,Judgments,Homo sapiens [5],100
same,Taste character,Homo sapiens [6],0
same,IW,Homo sapiens [7],86
same,Taste character,Homo sapiens [8],75
same,Taste character,Homo sapiens [9],0
same,Judgments,Homo sapiens [1],1
same,IP,Homo sapiens [10],1
same,IM,Homo sapiens [11],87
same,Taste character,Homo sapiens [12],0
same,Taste character,Homo sapiens [13],25
same,Taste character,Homo sapiens [14],75
O=C([O-])COc1cc(O)c(C(=O)CCc2ccc3c(c2)OCO3)c(O)c1.[Na+],Taste character,Homo sapiens [15],0
same,Taste character,Homo sapiens [16],79
same,Judgments,Homo sapiens [1],12
same,IM,Homo sapiens [17],160
same,IP,Homo sapiens [18],0.83
same,Judgments,Homo sapiens [19],100
same,Taste character,Homo sapiens [20],0
same,Taste character,Homo sapiens [21],0
same,IW,Homo sapiens [22],140
same,Taste character,Homo sapiens [23],21
same,Taste character,Homo sapiens [24],0
COc1ccc(C2CC(=O)c3c(O)cc(OCC(=O)[O-])cc3O2)cc1O.[Na+] (centres undefined),Taste character,Homo sapiens [25],16
same,IP,Homo sapiens [26],0.79
same,Judgments,Homo sapiens [1],12
same,Judgments,Homo sapiens [27],100
same,IW,Homo sapiens [28],270
same,Taste character,Homo sapiens [29],15
same,IM,Homo sapiens [30],300
same,Taste character,Homo sapiens [31],7
same,Taste character,Homo sapiens [32],0
same,Taste character,Homo sapiens [33],78
same,Taste character,Homo sapiens [34],0
O=C(O)CCc1ccc(O)c(O)c1 [DIHYDROCAFFEIC ACID],IM,Homo sapiens [35],130
same,Taste character,Homo sapiens [36],9
same,Taste character,Homo sapiens [37],0
same,IW,Homo sapiens [38],250
same,IP,Homo sapiens [39],0.73
same,Judgments,Homo sapiens [1],8
same,Judgments,Homo sapiens [40],50
same,Taste character,Homo sapiens [41],76
same,Taste character,Homo sapiens [42],0
same,Taste character,Homo sapiens [43],0
same,Taste character,Homo sapiens [44],15

# Source: ChEMBL document CHEMBL1121813, “Dihydrochalcone sweeteners. A study of the atypical temporal phenomena” (1981)
